Screening data deposited in PubChem BioAssay by Johns Hopkins Ion Channel Center.
The list is not random: actives were taken first. Their share in the collection is about 2.3%.
TRPC6 act = activates the mouse TRPC6 cation channel. Q61143. HEK293-TRPC6 membrane potential dye fluorescence; active compounds read high. B-score at 10 µM. 310,000 tested, 0.13% active. AID 2550;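 active means B-score of the integrated fluorescence ratio above library mean plus 3 SD, and starting fluorescence ratio within library mean plus 5 SD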;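 further: higher score means more depolarization so channel activation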
TRPC6 inhibitor = inhibitors of mouse TRPC6 channel; 310,000 tested, 1.1% active; B-score at 10 µM; AID 2553; HEK293-TRPC6, membrane potential dye, ACh-evoked depolarization; active compounds read low; Q61143;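 active means B-score under library mean minus 3 SD, initial fluorescence not abnormally high, positive integrated signal ratio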;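 further: B-score derived from integrated fluorescence ratio over the kinetic read; more negative B-score means stronger inhibition of depolarization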
TRPC4 block = inhibitors of mouse TRPC4 channel; HEK293 TRPC4beta/mu-opioid, DAMGO-evoked Fluo4 calcium flux; active compounds read low; Q9QUQ5; B-score at 10 µM; 300,000 tested, 0.39% active;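 active means B-score over 3 SD under the library average, no early fluorescence shift, positive overall ratio signal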
Target sequence (Q9QUQ5 whole entry, looked up): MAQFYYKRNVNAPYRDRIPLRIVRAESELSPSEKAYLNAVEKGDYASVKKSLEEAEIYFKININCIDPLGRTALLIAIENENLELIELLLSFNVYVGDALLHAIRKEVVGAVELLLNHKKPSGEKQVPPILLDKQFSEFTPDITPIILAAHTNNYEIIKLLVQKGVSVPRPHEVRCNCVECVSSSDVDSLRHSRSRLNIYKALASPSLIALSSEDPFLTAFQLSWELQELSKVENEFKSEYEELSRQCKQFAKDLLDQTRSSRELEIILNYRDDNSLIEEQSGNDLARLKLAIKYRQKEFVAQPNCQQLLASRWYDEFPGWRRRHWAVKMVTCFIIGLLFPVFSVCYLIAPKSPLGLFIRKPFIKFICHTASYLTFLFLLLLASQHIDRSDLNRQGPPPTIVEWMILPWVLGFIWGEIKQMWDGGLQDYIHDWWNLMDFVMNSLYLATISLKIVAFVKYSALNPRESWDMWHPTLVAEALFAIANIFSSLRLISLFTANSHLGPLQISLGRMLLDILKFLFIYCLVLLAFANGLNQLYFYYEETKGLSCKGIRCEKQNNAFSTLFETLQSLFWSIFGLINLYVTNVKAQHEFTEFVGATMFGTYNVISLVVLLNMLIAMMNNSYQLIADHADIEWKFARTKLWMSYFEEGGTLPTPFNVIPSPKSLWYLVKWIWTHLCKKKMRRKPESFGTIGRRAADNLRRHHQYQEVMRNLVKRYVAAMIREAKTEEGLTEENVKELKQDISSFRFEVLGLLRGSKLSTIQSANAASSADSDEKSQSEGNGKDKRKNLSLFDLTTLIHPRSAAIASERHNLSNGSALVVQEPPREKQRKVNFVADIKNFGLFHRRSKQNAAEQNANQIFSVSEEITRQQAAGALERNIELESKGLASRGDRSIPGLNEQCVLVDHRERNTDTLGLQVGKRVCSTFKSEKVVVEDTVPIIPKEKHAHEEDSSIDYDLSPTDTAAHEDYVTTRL
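Test system – stable TRPC4beta/mu-opioid receptor HEK293 cells · Probe or stimulus – DAMGO, a submaximal dose followed by a maximal one · Dosing – one concentration per compound · Signal – Fluo4 calcium fluorescence by kinetic imaging, 5 s 1 Hz baseline · Evaluation – per-well B score of integrated baseline-normalized Fluo4 ratio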
TRPC4 potent = TRPC4 (mouse) allosteric potentiation; B-score at 10 µM; Q9QUQ5; 310,000 tested, 0.42% active; HEK293 TRPC4beta/mu-opioid, DAMGO EC20, Fluo-4 Ca2+ flux; active compounds read high;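 active means B-score of calcium response area above 5 SD of library B-scores, with initial fluorescence ratio within 5 SD of library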
TRPC4 act = opens the mouse TRPC4 cation channel; Q9QUQ5; HEK293 TRPC4beta/mu-opioid, Fluo4 calcium fluorescence; active compounds read high; B-score at 10 µM; 310,000 tested, 0.49% active; AID 2237;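 active means B-score above 5 SD of library B-scores, and initial fluorescence ratio not above library mean plus 5 SD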;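 further: positive B-score marks a calcium rise read as TRPC4 activation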
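System: HEK293 cells stably co-expressing mouse TRPC4beta and mu-opioid receptor; Schedule: Fluo4 dye loading 45 min at room temperature, 110 s recording; Detection: Fluo4 fluorescence, kinetic; Evaluation: B-scored integrated calcium fluorescence ratio; Controls: buffer (low) and maximal DAMGO (high).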
TRPC4 sel inh 2 = mouse TRPC4 off-target activity of TRPC6 inhibitors, second screen | shares compounds with TRPC6 inhibitor | inhibition, % at 10 µM | 920 tested, 42% active | AID 2776 | HEK293 TRPC4/MOR, membrane potential dye fluorescence; channel activated by saturating DAMGO dose;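 active means compounds whose fluorescence signal differed from control wells by over 3 SD, either direction, in both duplicate plates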
TRPC4 spec = selectivity of TRPC6 inhibitors: effect on mouse TRPC4; shares compounds with TRPC6 inhibitor; HEK293 TRPC4/mu-opioid, membrane potential fluorescence; activity change, negative = inhibition, % at 10 µM; 920 tested, 61% active; AID 2777;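 active means rise or fall in signal beyond 3 SD of buffer-only wells in both replicate plates, either sign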;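 further: integrated kinetic ratio of fluorescence range over baseline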
HEK293 MPD ctr 2-1 = second check of TRPC6 inhibitor effects in parental HEK293 cells | shares compounds with TRPC6 inhibitor | parental HEK293 membrane potential dye fluorescence; maximal acetylcholine challenge after compound addition | signal change vs control, % at 10 µM | AID 2779 | 920 tested, 31% active;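 active means membrane potential signal moving either way by over 3 SD of the maximum-effect control, in both duplicate plates, meaning non-specific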
HEK293 MPD ctr-1 = parental HEK293 nonspecific activity of TRPC6 inhibitors; shares compounds with TRPC6 inhibitor; parental HEK293 membrane potential dye fluorescence; membrane potential signal change, % at 10 µM; 920 tested, 60% active;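 active means membrane potential signal shifting up or down by more than 3 SD of buffer-only wells, on both duplicate plates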
HEK293 MPD ctr-2 = checks TRPC6 modulator effects in parental HEK293 cells | membrane potential signal change, % at 10 µM | membrane potential dye fluorescence | shares compounds with TRPC6 inhibitor | 2,400 tested, 51% active | AID 488924;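 active means membrane potential signal moves up or down beyond 5 SD from buffer-only wells, on both duplicate plates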
HEK293 MPD ctr 2-2 = parental HEK293 nonspecific activity of TRPC6 modulators, second screen; shares compounds with TRPC6 inhibitor; membrane potential dye fluorescence; after compound, maximal acetylcholine stimulation; inhibition, % at 10 µM; 2,400 tested, 14% active; AID 488926;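 active means membrane potential signal drops by more than 5 SD from the mean control signal, in both duplicate plates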
TRPC4 ctr mod = mouse TRPC4 off-target activity of TRPC6 modulators | HEK293 TRPC4/mu-opioid, membrane potential fluorescence | 2,400 tested, 69% active | shares compounds with TRPC6 inhibitor | percent change from control (negative = decrease, positive = increase), % at 10 µM;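 active means membrane potential signal moved up or down beyond 5 SD of buffer control wells, in both duplicate plates, actives on both sides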
TRPC4 ctr inh 2 = second check of whether TRPC6 modulators also affect mouse TRPC4. inhibition, % at 10 µM. shares compounds with TRPC6 inhibitor. AID 488928. HEK293 TRPC4/mu-opioid, membrane potential dye fluorescence; stimulated with maximal-effect DAMGO. 2,400 tested, 55% active;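 active means drop in membrane potential signal beyond 5 SD of the control wells in both duplicate plates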;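 further: TRPC4 counter screen for TRPC6 hits run under conditions tuned for TRPC6 not TRPC4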
TRPC6 inh conf = mouse TRPC6 inhibitor confirmation; shares compounds with TRPC6 inhibitor; HEK293-TRPC6, membrane potential dye, ACh-evoked depolarization; inhibition, % at 10 µM; 3,300 tested, 43% active; AID 488960;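 active means fluorescence ratio falls more than 5 SD below the full-stimulation control mean, in both duplicate runs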;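 further: integrated fluorescence ratio of peak minus minimum over baseline after agonist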
TRPC6 act confirm = confirmation of mouse TRPC6 activators | shares compounds with TRPC6 inhibitor | HEK293-TRPC6 membrane potential dye fluorescence, FDSS | activation, % at 10 µM | 2,800 tested, 11% active;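 active means ratio signal rise beyond 5 SD above unstimulated control wells' mean, seen in both duplicate runs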
Each line names hits and unclear results; the compound was inactive in the other large screens (follow-up assays come after a bar, where shown).

COc1ccnc2c1c(=O)n(Cc1ccc(Cl)cc1)c(=O)n2C	none
CN1CCN(CCCN2c3ccccc3Sc3ccc(Cl)cc32)CC1	none
COc1ccc(-c2cn3cccc(C)c3n2)cc1F	TRPC6 inhibitor -8 | TRPC4 sel inh 2 inactive | TRPC4 spec inactive | HEK293 MPD ctr 2-1 4.5% | HEK293 MPD ctr-1 -198% | TRPC6 inh conf inactive | TRPC6 act confirm inactive
CCOC(=O)C1(CCOc2ccccc2)CCN(CCCn2cccn2)CC1	none
CC(C)(C)C(=O)CSc1nc(N)cc(=O)[nH]1	none
CCOc1ccc(/C(O)=C2/C(=O)C(=O)N(CCCN3CCOCC3)C2c2ccc(C)cc2)cc1C (stereo not given)	none
N=C1CCCN1CC(=O)c1ccc(Cl)cc1	TRPC6 inhibitor -5.13 | HEK293 MPD ctr-2 inactive | HEK293 MPD ctr 2-2 inactive | TRPC4 ctr mod inactive | TRPC4 ctr inh 2 inactive | TRPC6 inh conf inactive | TRPC6 act confirm inactive
Cc1nn(-c2ccccc2)c2c1C(=O)N(Cc1ccccc1)C(=O)C(C)(C)C2	none
COc1ccccc1N1CCN(C2=Nc3cccc4cccc2c34)CC1	TRPC6 inhibitor -8.66 | HEK293 MPD ctr-2 -214.0% | HEK293 MPD ctr 2-2 79.0% | TRPC4 ctr mod -45.0% | TRPC4 ctr inh 2 83.5% | TRPC6 inh conf 60.5% | TRPC6 act confirm inactive
Cc1ccc(-n2ncc(C(=O)N3CCN(C(=O)c4ccco4)CC3)c2C2CCN(C(=O)OC(C)(C)C)CC2)cc1C	TRPC6 inhibitor -5.6 | HEK293 MPD ctr-2 inactive | HEK293 MPD ctr 2-2 inactive | TRPC4 ctr mod inactive | TRPC4 ctr inh 2 inactive | TRPC6 inh conf inactive
COc1ccc(N(Cc2ccccc2)S(=O)(=O)c2cc(C(=O)O)ccc2Cl)cc1	TRPC6 act 25 | HEK293 MPD ctr-2 190% | HEK293 MPD ctr 2-2 inactive | TRPC4 ctr mod 42% | TRPC4 ctr inh 2 inactive | TRPC6 inh conf inactive | TRPC6 act confirm 148%
CCOC(=O)c1c(N)n(C2CC(C)(C)NC(C)(C)C2)c2nc3ccccc3nc12	TRPC6 inhibitor -5.4 | HEK293 MPD ctr-2 -294% | HEK293 MPD ctr 2-2 inactive | TRPC4 ctr mod -55% | TRPC4 ctr inh 2 43% | TRPC6 inh conf inactive | TRPC6 act confirm inactive
COC(=O)c1c(C)cc(C)n2c1nc1ccccc12	TRPC6 inhibitor -6.8 | TRPC4 sel inh 2 inactive | TRPC4 spec -20% | HEK293 MPD ctr 2-1 inactive | HEK293 MPD ctr-1 -334% | TRPC6 inh conf 64% | TRPC6 act confirm inactive
COc1ccc2ccccc2c1CNCc1ccc(C)cc1	TRPC6 inhibitor -8 | TRPC4 sel inh 2 50% | TRPC4 spec 52% | HEK293 MPD ctr 2-1 inactive | HEK293 MPD ctr-1 22% | TRPC6 inh conf 62%
O=C(CN(C(=O)CCC(=O)Nc1nccs1)c1ccccc1F)NCCc1ccccc1	none
COC(=O)c1ccc(-c2noc(CN3CCCCC3c3nccn3C)n2)cc1 (stereo not given)	TRPC6 inhibitor -5.1 | HEK293 MPD ctr-2 164% | HEK293 MPD ctr 2-2 inactive | TRPC4 ctr mod 38% | TRPC4 ctr inh 2 36% | TRPC6 inh conf 43%
O=C(NC1CCCCC1)N1CCN(c2ccccc2)CC1	none
O=C(CCCCC(=O)NNC(=O)COc1ccccc1)NNC(=O)COc1ccccc1	none
Cc1cccc(Oc2sc(C(=O)c3ccccc3)c(N)c2C#N)c1C	none
CN(C)CCCN(C(=O)c1ccco1)c1nc2ccc(Cl)cc2s1	TRPC6 inhibitor -6.3 | HEK293 MPD ctr-2 -180% | HEK293 MPD ctr 2-2 inactive | TRPC4 ctr mod -35% | TRPC4 ctr inh 2 76% | TRPC6 inh conf 50% | TRPC6 act confirm inactive
OCC1CCCCN1CCNCc1cn[nH]c1-c1cccc2ccccc12 (stereo not given)	none
CC1CN(C2=Nc3cccc4cccc2c34)CC(C)O1 (stereo not given)	TRPC6 inhibitor -7.34 | HEK293 MPD ctr-2 -152.5% | HEK293 MPD ctr 2-2 inactive | TRPC4 ctr mod -71.5% | TRPC4 ctr inh 2 45.5% | TRPC6 inh conf 58.0% | TRPC6 act confirm inactive
Cc1cccn2cc(-c3ccc4c(c3)NC(=O)CO4)nc12	TRPC6 inhibitor -5.9 | HEK293 MPD ctr-2 -84% | HEK293 MPD ctr 2-2 inactive | TRPC4 ctr mod -16% | TRPC4 ctr inh 2 inactive | TRPC6 inh conf inactive | TRPC6 act confirm inactive
O=C(/C=C\c1ccccc1OC(=O)c1ccccc1F)c1cc2ccccc2o1	TRPC6 inhibitor -7.1 | TRPC4 sel inh 2 inactive | TRPC4 spec inactive | HEK293 MPD ctr 2-1 inactive | HEK293 MPD ctr-1 inactive | TRPC6 inh conf inactive | TRPC6 act confirm inactive
Cc1oc2c(CN3CCC(C)CC3)c(O)ccc2c(=O)c1-c1ccccc1	none
Cc1ccc(C(=O)N/C(=C/c2ccc(N(C)C)cc2)C(=O)NCC2CCCO2)cc1 (stereo not given)	none
CCN(CC)CCSc1nc(O)c(-c2ccccc2)c(=O)n1-c1ccccc1	none
